Source: ChEMBL document CHEMBL4837218, “Synthesis and in vitro antitumour activity of 4(R)-methyl-3-O-phosphonomethyl-α-l-threose nucleosides” (Eur J Med Chem, 2021)
Active and inactive are the calls of the source. The calls are words filed in the database; no cut-off is given here.

Legend:
MGC-803 = test: Anticancer activity against human MGC-803 cells assessed as inhibition of cell growth measured after 72 hrs by MTT assay; assay type: functional, cell-based; conditions: MGC-803, 72 h
How it was run: (§1)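 Cells seeded at 3000 exponentially growing cells/well and incubated 12 h at 37 °C. Medium then replaced with fresh medium containing graded compound concentrations for 72 h; 5-FU positive control. MTT (5 mg/mL solution) added for 4 h, formazan dissolved in DMSO, absorbance read at 570 nm (reference 630 nm). Relative percentage inhibition of viable cells calculated; IC50 reported as mean ± standard deviation.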

A549 = test: Antiproliferative activity against human A549 cells assessed as cell growth inhibition measured after 72 hrs by MTT assay; assay type: functional, cell-based; conditions: A549, 72 h; how it was run: as §1
PC-3 = test: Antiproliferative activity against human PC-3 cells assessed as cell growth inhibition measured after 72 hrs by MTT assay; assay type: functional, cell-based; conditions: PC-3, 72 h; how it was run: as §1
MDA-MB-231 [1] = test: Antiproliferative activity against human MDA-MB-231 cells assessed as growth inhibition measured after 72 hrs by MTT assay; assay type: functional, cell-based; conditions: MDA-MB-231, 72 h; how it was run: as §1
MCF7 [2] = test: Potency index, ratio of 5-FU IC50 to test compound IC50 for anticancer activity against human MCF7 cells measured after 72 hrs by MTT assay; assay type: functional
How it was run: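 MTT assay: 3000 exponentially growing cells per well, 12 h at 37 °C. Medium replaced with compound at a range of concentrations for 72 h. MTT (5 mg/mL stock) added for 4 h, formazan dissolved in DMSO. Absorbance read at 570 nm (reference 630 nm); percent inhibition gives IC50. Index is 5-FU IC50 divided by test-compound IC50.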

GES1 = test: Antiproliferative activity against human GES1 cells assessed as growth inhibition measured after 72 hrs by MTT assay; assay type: functional, cell-based; conditions: GES1, 72 h; how it was run: as §1
MCF7 [3] = test: Cell cycle arrest in human MCF7 cells assessed as accumulation at G2/M phase at 2 uM measured after 48 hrs by propidium iodide staining based flow cytometry (reference value: 0.01 %); assay type: functional
MDA-MB-231 [4] = test: Cell cycle arrest in human MDA-MB-231 cells assessed as accumulation at S phase at 3 uM measured after 48 hrs by propidium iodide staining based flow cytometry (reference value: 35.54 %); assay type: functional
MDA-MB-231 [5] = test: Cell cycle arrest in human MDA-MB-231 cells assessed as accumulation at G2/M phase at 6 uM measured after 48 hrs by propidium iodide staining based flow cytometry (reference value: 15.46 %); assay type: functional
MDA-MB-231 [6] = test: Cell cycle arrest in human MDA-MB-231 cells assessed as accumulation at G1 phase at 9 uM measured after 48 hrs by propidium iodide staining based flow cytometry (reference value: 46.28%); assay type: functional
MDA-MB-231 [7] = test: Cell cycle arrest in human MDA-MB-231 cells assessed as accumulation at G2/M phase at 9 uM measured after 48 hrs by propidium iodide staining based flow cytometry (reference value: 15.46 %); assay type: functional
MDA-MB-231 [8] = test: Induction of apoptosis in human MDA-MB-231 cells assessed as late apoptotic cells at 6 uM measured after 48 hrs by Annexin V-FITC/propidium iodide staining based flow cytometric analysis (reference value: 0.3%); assay type: functional
MCF7 [9] = test: Induction of mitochondrial membrane potential loss in human MCF7 cells assessed as green fluorescence intensity at 1 uM measured after 48 hrs by JC1 staining-based flow cytometry analysis (reference value: 8.1 %); assay type: functional
MCF7 [10] = test: Induction of mitochondrial membrane potential loss in human MCF7 cells assessed as red fluorescence intensity at 2 uM measured after 48 hrs by JC1 staining-based flow cytometry analysis (reference value: 91.9%); assay type: functional
MCF7 [11] = test: Induction of DNA damage in human MCF7 cells assessed as increase in Chk2 phosphorylation at Thr68 residue at 1 to 4 uM measured after 48 hrs by western blot analysis; assay type: functional, cell-based; conditions: dose 1-4 µM
How it was run: (§2)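 Cells exposed to graded concentrations for 48 h, then proteins extracted. Run on SDS-PAGE (5–15% gels) and transferred to nitrocellulose. Blocked 2 h in 5% nonfat milk in PBS/0.1% Tween 20, primary antibody overnight at 4 °C, biotin-conjugated secondary 1 h. Visualized on X-ray film with densitometric quantitation; three independent experiments.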

MCF7 [12] = test: Induction of G2/M phase cell cycle arrest in human MCF7 cells assessed as increase in cdc25c protein expression at 1 to 4 uM measured after 48 hrs by western blot analysis; assay type: functional, cell-based; conditions: dose 1-4 µM; how it was run: as §2
MCF7 [13] = test: Induction of G2/M phase cell cycle arrest in human MCF7 cells assessed as decrease in p-cdc2 protein expression at 1 to 4 uM measured after 48 hrs by western blot analysis; assay type: functional, cell-based; conditions: dose 1-4 µM; how it was run: as §2
MDA-MB-231 [14] = test: Induction of DNA damage in human MDA-MB-231 cells assessed as increase in Chk2 phosphorylation at Thr68 residue at 3 to 9 uM measured after 48 hrs by western blot analysis; assay type: functional, cell-based; conditions: dose 3-9 µM; how it was run: as §2
MDA-MB-231 [15] = test: Induction of G2/M phase cell cycle arrest in human MDA-MB-231 cells assessed as decrease in cyclinB1 protein expression at 3 to 9 uM measured after 48 hrs by western blot analysis; assay type: functional, cell-based; conditions: dose 3-9 µM; how it was run: as §2
MCF7 [16] = test: Induction of apoptosis in human MCF7 cells assessed as increase in cleaved caspase 7 protein expression at 1 to 4 uM measured after 48 hrs by western blot analysis; assay type: functional, cell-based; conditions: dose 1-4 µM
How it was run: (§3)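 MCF-7 and MDA-MB-231 breast cancer cells treated 48 h with a concentration series, then lysed for protein. SDS-PAGE on 5–15% gels, transfer to nitrocellulose. Blocked 2 h in 5% nonfat milk/PBS-0.1% Tween 20, primary antibodies overnight at 4 °C, biotin-conjugated secondary 1 h. X-ray film detection with densitometric quantification.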

MCF7 [17] = test: Induction of apoptosis in human MCF7 cells assessed as increase in cleaved caspase 9 protein expression at 1 to 4 uM measured after 48 hrs by western blot analysis; assay type: functional, cell-based; conditions: dose 1-4 µM; how it was run: as §3
MCF7 [18] = test: Induction of apoptosis in human MCF7 cells assessed as early apoptotic cells at 4 uM measured after 48 hrs in presence of cdc25c inhibitor, NSC663284 by AnnexinV-FITC/PI staining based flow cytometry (reference value: 0.9%); assay type: functional
MDA-MB-231 [19] = test: Induction of apoptosis in human MDA-MB-231 cells assessed as early apoptotic cells at 9 uM measured after 48 hrs in presence of cdc25c inhibitor, NSC663284 by AnnexinV-FITC/PI staining based flow cytometry (reference value: 7.4%); assay type: functional
MCF7 [20] = test: Induction of apoptosis in human MCF7 cells assessed as increase in cleaved caspase 3 protein expression at 4 uM measured after 48 hrs in presence of cdc25c inhibitor, NSC663284 by western blot analysis; assay type: functional, cell-based
How it was run: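 Four arms per cell line: untreated, test compound, 0.3 µM NSC663284 alone, and combination. Proteins harvested after 48 h and resolved by SDS-PAGE on 5–15% gels, transferred to nitrocellulose. Blocked 2 h in milk/PBS-Tween, primary antibodies overnight at 4 °C, biotin-conjugated secondary. Read on X-ray film with densitometry.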

MCF7 [21] = test: Induction of G2/M phase cell cycle arrest in human MCF7 cells assessed as upregulation of p-cdc25c at ser216 residue protein expression at 4 uM measured after 48 hrs by western blot analysis; assay type: functional, cell-based; how it was run: as §2
MDA-MB-231 [22] = test: Induction of G2/M phase cell cycle arrest in human MDA-MB-231 cells assessed as upregulation of p-cdc25c at ser216 residue protein expression at 9 uM measured after 48 hrs by western blot analysis; assay type: functional, cell-based

C[C@H]1O[C@@H](n2cnc3c(N)nc(F)nc32)[C@H](O)[C@H]1OCP(=O)([O-])[O-].[Na+].[Na+]
IC50 (MGC-803): 6.18 µM
IC50 (A549): 3.48 µM
IC50 (PC-3): 2.21 µM
IC50 (MDA-MB-231 [1]): 0.391 µM
Ratio IC50 (MCF7 [2]): 41
IC50 (GES1): 5.09 µM
Activity (MCF7 [3]): 17.9%
Activity (MDA-MB-231 [4]): 34.82%
Activity (MDA-MB-231 [5]): 28.54%
Activity (MDA-MB-231 [6]): 33.66%
Activity (MDA-MB-231 [7]): 31.49%
Activity (MDA-MB-231 [8]): 18.8%
Activity (MCF7 [9]): 9.1%
Activity (MCF7 [10]): 67.2%
Activity (MCF7 [11]): Active
Activity (MCF7 [12]): Active
Activity (MCF7 [13]): Active
Activity (MDA-MB-231 [14]): Active
Activity (MDA-MB-231 [15]): Active
Activity (MCF7 [16]): Active
Activity (MCF7 [17]): Active
Activity (MCF7 [18]): 8.6%
Activity (MDA-MB-231 [19]): 5.1%
Activity (MCF7 [20]): inactive
Activity (MCF7 [21]): Active
Activity (MDA-MB-231 [22]): Active
